CSN deneddyl inh: inhibitors of human CSN-mediated cullin deneddylation; inhibition, % at 12.5 µM; AID 651999; hit rate 0.38% among 360,000; Purified CSN, SCF-Nedd8-OG deneddylation, fluorescence polarization;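 active means pattern-corrected inhibition above about 35%, with an unprinted fluorescence ratio check between 0.5 and 1.5, limit read from the data, passing the limit was not always enough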;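 further: 0% = enzyme with substrate and 100% = substrate without enzyme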
Target sequence (Q92905 whole entry, looked up, one chain of several): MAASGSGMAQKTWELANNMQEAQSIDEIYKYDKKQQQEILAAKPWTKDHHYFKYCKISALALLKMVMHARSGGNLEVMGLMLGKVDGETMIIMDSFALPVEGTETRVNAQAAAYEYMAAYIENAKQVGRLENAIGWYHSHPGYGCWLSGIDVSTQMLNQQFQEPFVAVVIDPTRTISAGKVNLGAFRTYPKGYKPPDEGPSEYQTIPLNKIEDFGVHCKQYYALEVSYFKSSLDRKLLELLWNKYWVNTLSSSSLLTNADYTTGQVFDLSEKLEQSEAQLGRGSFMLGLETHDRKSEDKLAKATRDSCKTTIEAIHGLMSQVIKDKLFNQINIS
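Schedule: reaction 90 min, room temperature / Assay system: HEK293T-derived human Csn5 enzyme / Input: Csn5 at 0.24 nM final / Measure: inhibition of Csn5 cleavage, % / Control set: substrate-only high control, full reaction low control / Technique: fluorescence polarization of the substrate / Buffer or medium: Tris/NaCl/DTT buffer, pH 7.5 / Reagent: SCFSkp2-Nedd8OG substrate at 10 nM final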
PP1 inh: counter-screen for PP5 inhibitors: inhibitors of human PP1-alpha | P62136 | purified PP1alpha, OMFP fluorescence | AID 2235 | hit rate 0.9% among 320,000 | inhibition, % at 6.7 µM;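 active means inhibition above the mean inhibition of all tested compounds plus 3 SD, computed separately for each screening campaign, cut at about 15% in these data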
Rpn11 inh: blocks the human proteasome subunit Rpn11; O00487; human 26S proteasome, Ub4-pepOG fluorescence polarization; 20S core pre-blocked with epoxomicin; inhibition, % at 20 µM; hit rate 0.59% among 360,000; AID 588493;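 active means inhibition at 20 µM, scaled to each plate's controls, above about 33%, limit read from the data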
Target sequence (O00487 whole entry, looked up): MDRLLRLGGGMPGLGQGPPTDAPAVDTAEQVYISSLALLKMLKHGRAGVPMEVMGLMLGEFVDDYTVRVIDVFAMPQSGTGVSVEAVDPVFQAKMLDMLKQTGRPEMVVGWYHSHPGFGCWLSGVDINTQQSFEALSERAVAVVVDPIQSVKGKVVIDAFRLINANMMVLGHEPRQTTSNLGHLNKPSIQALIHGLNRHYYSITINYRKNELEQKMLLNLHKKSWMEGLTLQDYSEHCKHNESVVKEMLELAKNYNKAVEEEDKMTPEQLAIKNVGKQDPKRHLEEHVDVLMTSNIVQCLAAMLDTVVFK
NadD inh: blocks S. aureus nicotinate mononucleotide adenylyltransferase. inhibition, % at 20 µM. purified NadD enzyme, colorimetric absorbance read-out. hit rate 0.78% among 360,000; in the data active means inhibition above about 26%
TPT1 inhibitor: inhibitors of Candida albicans tRNA 2'-phosphotransferase TPT1. hit rate 0.81% among 300,000. inhibition, % at 5 µM. recombinant caTPT1, FP RNA substrate dephosphorylation. AID 1962;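 active means inhibition above the mean of all tested compounds plus 3 SD, set per screening campaign, cut at about 24% in these data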;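 further: plate controls were DMSO alone for no effect and ferristatin control at 100 nM for full effect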
HNF4A DNA FP: change in binding of human HNF4 alpha to DNA | activity change, % at 10 µM | P41235 | HNF4a-FITC DNA binding, fluorescence polarization, 1 h | hit rate 0.3% among 360,000; in the data active means activity change above about 30%, passing the limit was not always enough
NadD conf: NadD (S. aureus) inhibition, single concentration confirmation. shares compounds with NadD inh. purified S. aureus NadD, colorimetric enzyme assay. inhibition, % at 20 µM. hit rate 13% among 2,000. AID 624309; in the data active means inhibition mostly above about 42%, no sharp cut-off; inactive means mostly below about 42%
An asterisk follows results filed as active; x = no result given. In the library only some 2.7% were active in any assay of this set; here they are far more common.

SMILES	CSN deneddyl inh	PP1 inh	Rpn11 inh	NadD inh	TPT1 inhibitor	HNF4A DNA FP	NadD conf
Oc1ccc(C[C@H]2CNC(=S)N2CC2CCCN2C[C@H](Cc2ccc(O)cc2)N2C[C@H](Cc3ccc(O)cc3)N(CC3CCCCC3)C2=S)cc1 (some centres undefined)	0.7	x	8.1	47.9*	x	-2.4	47.2
N/C(=N\c1nc(CSc2ccc(Cl)cc2)cc(=O)[nH]1)Nc1cccc2ccccc12	2.7	-9.3	-9.6	26.6*	-1.9	0.2	1.4
CCCn1c(SCC(=O)N(C2CCCCC2)C2CCS(=O)(=O)C2)n[nH]c1=O (centres undefined)	-4.9	-4.0	3.8	1.5	x	8.4	x
O=C(Nc1ccc(-c2csc(Nc3cccc(C(F)(F)F)c3)n2)cc1)c1cc([N+](=O)[O-])cc(C(F)(F)F)c1	-3.0	-0.7	-17.1	32.8*	-3.5	-2.2	4.9
COc1ccc(-c2cc(C#N)nc(N3CCNCC3)n2)cc1	2.7	5.5	11.0	44.9*	-2.9	43.1*	37.3
CCOC(=O)C1=C(C)N(C[C@@H]2CC[C@@H](Cc3ccc(-c4ccccc4)cc3)O2)C(=O)NC1c1ccc(SCc2ccco2)c([N+](=O)[O-])c1 (some centres undefined)	18.7	x	-5.1	58.5*	x	-9.1	26.2
Cc1ccc(Cn2c(C(C)Nc3nc(-c4ccc(F)cc4)cs3)nc3cc(Cl)c(Cl)cc32)cc1 (centres undefined)	0.5	4.3	9.3	50.0*	0.1	3.7	10.3
COc1ccc(CC(=O)Nc2ccc(-c3cn4cccc(C)c4n3)cc2)cc1OC	-4.2	-3.4	-2.2	1.2	1.4	3.2	x
CCC(=O)c1ccc(OCC(=O)N2CCN(c3ncccn3)CC2)cc1	-4.7	-4.0	3.8	2.0	0.1	3.1	x
O=C(COC(=O)COc1ccccc1F)NCc1ccco1	-3.0	x	-3.1	-1.1	x	0.3	x
CC(C(=O)N1CCc2ccccc21)N1CCN(S(=O)(=O)c2ccc3c(c2)OCCCO3)CC1 (centres undefined)	-0.3	x	2.9	5.3	x	2.3	x
CCN(CC)c1ncnc2c1ncn2[C@H]1CN(Cc2ccccc2)C[C@@H](COC(C)=O)O1	1.8	x	-2.1	-1.6	x	2.5	x
O=C(Cn1nc(-c2cccc(Cl)c2)ccc1=O)NCC1COCCO1 (centres undefined)	-0.2	-3.3	1.7	-0.3	-1.3	0.3	x
FC(F)(F)c1cc(Cl)c2nc(-c3ccco3)c(Cc3ccccc3C(F)(F)F)n2c1	17.2	x	x	42.7*	x	13.5	10.8
O=C(CCCNC(=O)c1ccc(Cl)cc1)Nc1ccc(F)c(S(=O)(=O)N2CCOCC2)c1	2.6	-0.5	-0.8	-3.6	x	2.2	x
Cc1cc(C)c(NC(=O)CN(C)C(=O)CCC(=O)c2ccc(C)s2)c(C)c1	0.1	-1.1	9.3	-1.5	x	7.4	x
COc1cc(OC)cc(-c2c(-c3cccs3)c3cc(-c4ccc(OCc5ccccc5)cc4)ccc3n2C)c1	0.8	x	24.3	46.3*	x	17.1	-4.6
COc1ccc(Br)cc1CNC(=O)CN1C(=O)C(c2ccccc2)Oc2cccnc21 (centres undefined)	6.2	4.0	17.7	58.5*	7.5	6.4	52.2*
COc1ccc(C(C[N+](=O)[O-])c2c(-c3ccccc3)cc3ccccn23)c(OC)c1 (centres undefined)	1.0	16.8*	12.1	32.9*	8.6	5.9	13.6
O=C(Cn1nnc(-c2ccc(Cl)cc2)n1)N1CCN(C(=O)c2ccco2)CC1	-6.0	-2.4	1.4	0.8	x	-2.5	x
Cc1ccc(-n2[nH]c(C)c(/C=N/Nc3ccc([N+](=O)[O-])cc3[N+](=O)[O-])c2=O)cc1C	-6.3	0.7	2.7	36.5*	-0.2	-4.5	12.0
COc1ccc(/C=C2\SC(=S)N(CC3CCCO3)C2=O)cc1 (centres undefined)	3.9	-0.8	-2.6	-3.2	-0.2	-1.3	x
N/C(=N\N=C\c1ccnc2ccccc12)SC1CC(=O)N(c2ccc(Br)cc2)C1=O (centres undefined)	1.1	6.8	-0.5	46.4*	-3.2	1.8	7.4
O=C(C1CCC(=O)N(C2CCCC2)C1)N1CCN(Cc2cccc(Cl)c2)CC1 (centres undefined)	-1.3	-3.1	9.7	-7.9	-1.1	0.4	x
Nc1scc2c(C(=O)N/N=C/c3ccc(Cl)cc3)nn(-c3ccccc3)c(=O)c12	2.6	14.3	4.4	39.6*	-0.7	-1.0	14.5
SMILES	CSN deneddyl inh	PP1 inh	Rpn11 inh	NadD inh	TPT1 inhibitor	HNF4A DNA FP	NadD conf
CCOC(=O)Nc1cc(OC)cc2ccc(C)nc12	-2.3	x	-0.8	-6.0	x	0.6	x
CCN(Cc1ccccc1)C(=O)CCS(=O)(=O)c1ccc2c(c1)n(C)c(=O)c(=O)n2C	-3.4	-0.1	-0.8	1.0	-2.9	0.4	x
Cc1ccc(Cn2c(C3CCCN3c3nc(-c4ccc(F)cc4)cs3)nc3cc(Cl)c(Cl)cc32)cc1 (centres undefined)	3.1	9.3	22.3	48.8*	0.0	2.2	26.1
COc1cc(OC)c(C2NC(=O)CCC2[N+](=O)[O-])cc1OC (centres undefined)	5.0	-0.2	4.1	-5.6	-5.5	0.1	x
O=C(N/N=C/c1ccccc1C(=O)O)c1cccc(S(=O)(=O)N2CCCCC2)c1	0.0	-3.8	5.1	-2.5	x	0.6	x
Cc1cc(N2C(=O)C(O)=C(C(=O)c3ccco3)C2c2cccnc2)no1 (centres undefined)	x	1.8	x	x	-1.0	x	x
O=C(Cc1csc(Nc2nc(=S)[nH]c3ccccc23)n1)N1CCN(c2cccc(C(F)(F)F)c2)CC1	2.1	-2.7	34.9	33.3*	11.0	5.3	7.6
O=C(/C=C/NNC(=O)c1cccc(Br)c1)c1cccc(Br)c1	3.9	7.3	13.7	29.8*	6.2	-3.9	23.7
OCCCn1c(C2CCCN2c2nc(-c3ccc(F)cc3)cs2)nc2cc(Cl)c(N3CCCCC3)cc21 (centres undefined)	-2.4	2.5	22.5	32.6*	1.1	0.9	5.1
Cc1ccccc1/C=N/n1c(-c2cc(-c3ccccc3)n[nH]2)n[nH]c1=S	12.7	-1.4	-5.6	52.9*	-0.9	-1.2	22.2
N#Cc1ccc(C(=O)Nc2nnc(-c3ccccn3)o2)cc1	-2.2	-0.1	0.7	3.6	0.8	-1.4	x
Cc1ccc(S(=O)(=O)Nc2ccc(Nc3nccn4c(-c5cccc(OC(F)(F)F)c5)cnc34)cc2)cc1	1.0	x	19.0	32.8*	x	6.3	52.5*
Cc1cc([N+](=O)[O-])c2[nH]c(C(=O)N/N=C/c3ccccc3C(=O)O)c(-c3ccccc3)c2c1	2.3	x	6.0	33.5*	x	0.1	5.9
N#C/C(=C/c1ccc(N2CCOCC2)o1)C(=O)Nc1ccccc1	-61.4	x	x	-1.2	x	210.5	x
CN(C)S(=O)(=O)c1cccc(-c2nn(-c3ccccc3)cc2/C=C(\C#N)c2nc3ccccc3[nH]2)c1	27.8	-1.9	35.3	37.3*	2.8	21.2	30.5
N#C/C(=C\c1cn(-c2ccccc2)nc1-c1cc2ccccc2o1)c1nc2ccccc2[nH]1	18.9	-3.9	x	28.9*	3.8	73.8	12.0
COc1cccc(-c2cc(N3CCN(C(=O)c4ccoc4)CC3)n3nc(-c4cccc(Cl)c4)cc3n2)c1	10.7	x	12.4	37.0*	x	-1.5	20.1

Compound activity as filed in PubChem.
